Measured values published in ChEMBL document CHEMBL4130549, “Synthesis and bioactivities study of new antibacterial peptide mimics: The dialkyl cationic amphiphiles” (Eur J Med Chem, 2018).
The source made the active and inactive calls. No cut-off for these calls is given here.

What was measured:
[1] = tested on: Staphylococcus aureus; assay: Antibiofilm activity against Staphylococcus aureus ATCC 29213 assessed as bacterial cell viability in biofilm at 2 ug/ml after 24 hrs (reference value: 21.9 log10CFU/ml); format: functional
In short: (§1)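 Mid-log cells at ~10⁵ CFU/mL grown stationary in 96-well plates (S. aureus in MHB for 24 h; E. coli in M9 with 0.02% casamino acids and 0.5% glycerol for 72 h). After washing, biofilms exposed 24 h at 37 °C to 2-128 µg/mL; detached with trypsin-EDTA, serially plated, viability given as log10 CFU/well against an untreated control.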

[2] = tested on: Staphylococcus aureus; assay: Antibiofilm activity against Staphylococcus aureus ATCC 29213 assessed as bacterial cell viability in biofilm at 4 ug/ml after 24 hrs (reference value: 21.9 log10CFU/ml); format: functional; in short: as §1
[3] = Selectivity index, ratio of HC50 for sheep RBC to MIC for Staphylococcus aureus ATCC 29213; format: toxicity; conditions: sheep red blood cells (erythrocytes), read-out: Selectivity Index
In short: (§2)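 HC50 from sheep RBC lysis: 5% RBC suspension exposed 1 h at 37 °C to a 5120–10 µg/mL series, with A540 of supernatant scaled to 0.1% Triton X-100. MIC by CLSI broth microdilution in cation-adjusted MHB, ~10^6 CFU/mL, 256–0.5 µg/mL, 37 °C for 16–20 h, duplicates with at least two repeats.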

[4] = Selectivity index, ratio of HC50 for sheep RBC to MIC for Escherichia coli ATCC 25922; format: toxicity; conditions: sheep red blood cells (erythrocytes), read-out: Selectivity Index; in short: as §2
[5] = tested on: Staphylococcus aureus; assay: Bactericidal activity against Staphylococcus aureus ATCC 29213 assessed as time required to kill early exponential phase at 8 ug/ml by time kill assay; format: functional
In short: (§3)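 Overnight culture diluted 1:10,000 in MHB and shaken at 37 °C, 225 rpm, for 2 h (early exponential) or 5 h (late exponential), then exposed to compound at 6× and 8× MIC in tubes at 37 °C, 225 rpm. Samples (100 µL) taken at intervals, pelleted, resuspended in PBS, and ten-fold dilutions plated on MHA overnight at 37 °C for CFU/mL. Biological replicates.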

[6] = tested on: Staphylococcus aureus; assay: Bactericidal activity against Staphylococcus aureus ATCC 29213 assessed as time required to kill early exponential phase at 6 ug/ml by time kill assay; format: functional; in short: as §3
[7] = tested on: Staphylococcus aureus; assay: Bactericidal activity against Staphylococcus aureus ATCC 29213 assessed as time required to kill late exponential phase at 6 to 8 ug/ml by time kill assay; format: functional; in short: as §3
[8] = tested on: Escherichia coli; assay: Bactericidal activity against Escherichia coli ATCC 25922 assessed as time required to kill early exponential phase at 12 to 16 ug/ml by time kill assay; format: functional
[9] = tested on: Escherichia coli; assay: Bactericidal activity against Escherichia coli ATCC 25922 assessed as time required to kill late exponential phase at 12 to 16 ug/ml by time kill assay; format: functional
[10] = tested on: Staphylococcus aureus; assay: Antibiofilm activity against Staphylococcus aureus ATCC 29213 assessed as bacterial cell viability in biofilm at 8 ug/ml after 24 hrs (reference value: 21.9 log10CFU/ml); format: functional; in short: as §1
[11] = tested on: Staphylococcus aureus; assay: Antibiofilm activity against Staphylococcus aureus ATCC 29213 assessed as bacterial cell viability in biofilm at 16 ug/ml after 24 hrs (reference value: 21.9 log10CFU/ml); format: functional; in short: as §1
[12] = tested on: Staphylococcus aureus; assay: Antibiofilm activity against Staphylococcus aureus ATCC 29213 assessed as bacterial cell viability in biofilm at 32 ug/ml after 24 hrs (reference value: 21.9 log10CFU/ml); format: functional; in short: as §1
[13] = tested on: Staphylococcus aureus; assay: Antibiofilm activity against Staphylococcus aureus ATCC 29213 assessed as bacterial cell viability in biofilm at 64 ug/ml after 24 hrs (reference value: 21.9 log10CFU/ml); format: functional; in short: as §1
[14] = tested on: Staphylococcus aureus; assay: Antibiofilm activity against Staphylococcus aureus ATCC 29213 assessed as bacterial cell viability in biofilm at 128 ug/ml after 24 hrs (reference value: 21.9 log10CFU/ml); format: functional; in short: as §1
[15] = tested on: Escherichia coli; assay: Antibiofilm activity against Escherichia coli ATCC 25922 assessed as bacterial cell viability in biofilm at 2 ug/ml after 24 hrs (reference value: 25.9 log10CFU/ml); format: functional; in short: as §1
[16] = tested on: Escherichia coli; assay: Antibiofilm activity against Escherichia coli ATCC 25922 assessed as bacterial cell viability in biofilm at 8 ug/ml after 24 hrs (reference value: 25.9 log10CFU/ml); format: functional; in short: as §1
[17] = tested on: Escherichia coli; assay: Antibiofilm activity against Escherichia coli ATCC 25922 assessed as bacterial cell viability in biofilm at 16 ug/ml after 24 hrs (reference value: 25.9 log10CFU/ml); format: functional; in short: as §1
[18] = tested on: Escherichia coli; assay: Antibiofilm activity against Escherichia coli ATCC 25922 assessed as bacterial cell viability in biofilm at 32 ug/ml after 24 hrs (reference value: 25.9 log10CFU/ml); format: functional; in short: as §1
[19] = tested on: Escherichia coli; assay: Antibiofilm activity against Escherichia coli ATCC 25922 at 8 to 128 ug/ml after 72 hrs by crystal violet staining based assay; format: functional, organism-based
In short: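 Biofilms grown in 24-well plates for about 72 h at 37 °C, treated, stained with 1.0% crystal violet, rinsed, dried, dye taken up in 95% ethanol for 1 h at room temperature, then photographed.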

[20] = tested on: Escherichia coli; assay: Antibiofilm activity against Escherichia coli ATCC 25922 after 24 hrs by turbidity method; format: functional
In short: (§4)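 MBEC: biofilms grown 24 h at 37 °C from 1:1000-diluted exponential-phase culture; planktonic cells removed, twofold dilutions in fresh medium added for 24 h at 37 °C, then fresh medium alone for 24 h recovery. MBEC is the lowest concentration with no visible turbidity.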

[21] = tested on: Staphylococcus aureus; assay: Antibiofilm activity against Staphylococcus aureus ATCC 29213 after 24 hrs by turbidity method; format: functional; in short: as §4
[22] = tested on: Escherichia coli; assay: Antibiofilm activity against Escherichia coli ATCC 25922 after 24 hrs by crystal violet staining method; format: functional
In short: (§5)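 MBIC: twofold dilutions in MHB inoculated with 1:1000-diluted exponential-phase culture (10⁸ CFU/mL), 24 h at 37 °C. Wells rinsed, stained 10 min with 0.1% crystal violet, dye dissolved in ethanol, OD540 read; MBIC80 taken from dose–response versus untreated wells.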

[23] = tested on: Staphylococcus aureus; assay: Antibiofilm activity against Staphylococcus aureus ATCC 29213 after 24 hrs by crystal violet staining method; format: functional; in short: as §5
[24] = tested on: Escherichia coli; assay: Ratio of MBEC to MIC for Escherichia coli ATCC 25922 after 24 hrs; format: functional
In short: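 For MBEC, biofilms grown 24 h at 37 °C from a 1:1000 dilution of exponential-phase culture, washed, exposed 24 h to two-fold compound dilutions in fresh medium, then recovered 24 h in medium alone; MBEC is the lowest concentration with no turbidity. MIC by CLSI broth microdilution in cation-adjusted MHB, ~10^6 CFU/mL inoculum, 37 °C, 16–20 h.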

[25] = tested on: Staphylococcus aureus; assay: Antibacterial activity against Staphylococcus aureus ATCC 29213 after 20 serial passages measured after 16 to 20 hrs by broth microdilution method; format: functional, organism-based
In short: (§6)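 Sub-MIC serial passaging: after an initial broth microdilution MIC, cells grown at MIC/2 were transferred into a new MIC assay after each 24 h incubation, for 20 passages. MIC was plotted against days to follow resistance development. Passaging controls were norfloxacin for S. aureus and colistin for E. coli.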

[26] = tested on: Escherichia coli; assay: Antibacterial activity against Escherichia coli ATCC 25922 after 20 serial passages measured after 16 to 20 hrs by broth microdilution method; format: functional, organism-based; in short: as §6

## CCCCCCCCCN(CCCCCCCCC)C(=O)[C@@H](N)CCCCN.Cl.Cl
[1]
  Activity: 19.9 log10CFU
[2]
  Activity: 18.6 log10CFU
[3]
  selectivity ratio: 133
[4]
  selectivity ratio: 66.5
[5]
  Time: 0.5 h
[6]
  Time: 120 min
[7]
  Time: 6 h
[8]
  Time: 0.5 h
[9]
  Time: 1 h
[10]
  Activity: 11.9 log10CFU
[11]
  Activity: 11.5 log10CFU
[12]
  Activity: 9.9 log10CFU
[13]
  Activity: 7.9 log10CFU
[14]
  Activity: 7.6 log10CFU
[15]
  Activity: 24.7 log10CFU
[16]
  Activity: 8.4 log10CFU
[17]
  Activity: 4.1 log10CFU
[18]
  Activity: 2.1 log10CFU
[19]
  Activity: Active
[20]
  MBEC: 128 µg/mL
[21]
  MBEC: 64 µg/mL
[22]
  MBIC80: 53.9 µg/mL
  MBIC90: 73.6 µg/mL
[23]
  MBIC80: 18 µg/mL
  MBIC90: 26.9 µg/mL
[24]
  Ratio: 64
[25]
  Activity: Active
[26]
  Activity: Active
